Data set [1] concerns the target T1, Cannabinoid receptor 1 (Homo sapiens, UniProt P21554). Description: Positive allosteric modulatory activity at human CB1R expressed in CHO-K1 cells assessed as increase in CP55940-induced beta-arrestin2 recruitment after 90 mins in presence of CP55940 at EC20 concentration by pathhunter beta-arrestin assay. Format: cell-based. A digest of the protocol:
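Read-out was chemiluminescent β-arrestin2 recruitment, fit with a 4-parameter regression. n = 1–3 independent experiments in duplicate.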
(In general: Arrestin recruitment assays detect the binding of arrestin to an activated receptor.)

Data set [2] addresses T1, Cannabinoid receptor 1. Nature of the data set: Agonist activity at human CB1 receptor expressed in CHO cell membranes assessed as increase in G-protein coupling by measuring [35S]GTPgammaS binding after 90 mins in presence of [35S]GTPgammaS by liquid scintillation analysis. Format: functional. A digest of the protocol:
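[35S]GTPγS binding to G protein in membranes from CHO cells stably expressing human CB1R, with test compound given alone. Data fit to a variable-slope 4-parameter nonlinear regression. n = 4–6 independent experiments in duplicate.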

The target in data set [3] is T1, Cannabinoid receptor 1. Description: Positive allosteric modulatory activity at human CB1R expressed in CHO-K1 cells assessed as increase in CP55940-induced beta arrestin2 recruitment after 90 mins in presence of 100 nM CP55940 by pathhunter beta-arrestin assay. Format: cell-based.
In data set [4] the target is T1, Cannabinoid receptor 1. Description: Positive allosteric modulatory activity at human CB1R expressed in CHO-K1 cells assessed as increase in CP55940-induced inhibition of forskolin-induced cAMP accumulation by measuring cAMP accumulation at minimal level at higher concentration after 90 mins in presence of 100 nM CP55940 by hit-hunter cAMP assay relative to forskolin. Format: functional, cell-based. A digest of the protocol:
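Uses the HitHunter CHO-K1 hCB1R cAMP set-up above. […] Data normalized to % forskolin, 4-parameter fit. n ≥ 6, triplicate.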

Data set [5] concerns the target T1, Cannabinoid receptor 1. Nature of the data set: Allosteric agonist activity at human CB1R expressed in CHO-K1 cells assessed as increase in beta arrestin2 recruitment after 90 mins by pathhunter beta-arrestin assay. Format: cell-based. A digest of the protocol:
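PathHunter CHO-K1 hCB1R cells (20,000/well) were held overnight in Opti-MEM with 1% FBS. Compound alone (0.10 nM – 10 μM) was given at 37°C for 90 min, then detection solution for 60 min at room temperature and chemiluminescence was read.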

Data set [6] deals with Mus musculus. Nature of the data set: Antiallodynic activity against CFA-induced mechanical allodynia CD1 mouse model assessed as effect on ipsilateral paw withdrawal threshold at 30 mg/kg, ip after 4 hrs post treatment by Von Frey test. Format: functional, organism-based. A digest of the protocol:
(§1)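 Time course in the CFA model at 30 mg/kg i.p. Ipsilateral and contralateral mechanical paw withdrawal thresholds were followed from 30 min to 4 h post-injection in wild-type and CB1 knockout mice. Compared with vehicle by ANOVA and Bonferroni post hoc tests.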

Data set [7] has as its target Cannabinoid receptor 1 (Rattus norvegicus) (UniProt P20272). Description: Positive allosteric modulatory activity at N-terminal GFP-tagged rat CB1R receptor expressed in HEK293 cells assessed as downward shift in CP55940 dependent concentration response curve for inhibition of forskolin-induced cAMP accumulation after 30 mins by TR-FRET assay. Format: functional, cell-based.

The target is the same in data set [8]. Description: Positive allosteric modulatory activity at N-terminal GFP-tagged rat CB1R receptor expressed in HEK293 cells assessed as increase in CP55940-induced inhibition of forskolin-induced cAMP accumulation by measuring Emax for cAMP accumulation at low concentrations of CP55940 at 0.03 microM after 30 mins by TR-FRET assay relative to forskolin. Format: functional, cell-based. A general note: Cyclic AMP is a second messenger, typically raised through Gs and lowered through Gi signalling.

Data set [9] concerns the target Cannabinoid receptor 1 (Rattus norvegicus, UniProt P20272). Nature of the data set: Allosteric agonist activity at N-terminal GFP-tagged rat CB1R expressed in HEK293 cells assessed as inhibition of forskolin-induced cAMP production after 30 min by TR-FRET assay. Format: functional, cell-based. A digest of the protocol:
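HEK293 cells stably expressing N-terminal GFP-tagged rat CB1R were trypsin-EDTA dissociated and resuspended in HBSS with 0.1% BSA and 0.5mM IBMX at 500 cells/well. Cells got 5μM forskolin plus compound (1 pM – 10 μM) alone for 30 min. 4-parameter fit; Emin is the lower plateau. n ≥ 3, triplicate.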

A short description of data set [10]: Toxicity in C57BL/6 mouse assessed as effect on hypothermia at 0.1 to 10 mg/kg, ip after 15 mins by thermometric method. Format: organism-based. The conditions noted are these: in vivo. A digest of the protocol: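 Male C57BL/6 mice were given 0.1 – 10 mg/kg compound or vehicle (1:1:18 ethanol:cremaphor:saline). Body temperature was measured at 15 min and expressed relative to vehicle (100%). n = 5–6.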

For data set [11] the following is noted: buffer, pH 7.4, 2 h.
Data set [12] concerns Mus musculus. Nature of the data set: Antiallodynic activity against CFA-induced mechanical allodynia CD1 mouse model assessed as increase in ipsilateral paw withdrawal threshold at 30 mg/kg, ip after 30 mins post treatment by Von Frey test. Format: functional, organism-based. A digest of the protocol: as §1
For data set [13] the following is noted: rat, microsomes, 1 µM.
Data set [14] deals with Mus musculus. Description: Antiallodynic activity against CFA-induced mechanical allodynia CD1 mouse model assessed as increase in ipsilateral paw withdrawal threshold at 30 mg/kg, ip by Von Frey test. Format: functional, organism-based. The conditions noted are these: TDE = time-dependent effect. A digest of the protocol: as §1
In data set [15] the target is T1, Cannabinoid receptor 1. Nature of the data set: Displacement of [3H]CP55940 from human CB1R receptor expressed in CHO cell membranes after 60 mins by liquid scintillation spectrometry analysis. On the technique in general: Loss of bound radioactivity is the signal in a displacement assay; it reports binding, not function.
Data set [16] concerns Mus musculus. Nature of the data set: Antinociceptive activity in C57BL/6 mouse at 3 to 10 mg/kg, ip after 20 mins post treatment by warm water tail-flick assay. Format: functional, organism-based.
The test system of data set [17] is Mus musculus. Nature of the data set: Antinociceptive activity in ip dosed C57BL/6 mouse after 20 mins post treatment by warm water tail-flick assay. Format: functional, organism-based.
Data set [18] addresses Cannabinoid receptor 1 (Rattus norvegicus) (UniProt P20272). Nature of the data set: Positive allosteric modulatory activity at N-terminal GFP-tagged rat CB1R receptor expressed in HEK293 cells assessed as leftward shift in CP55940 dependent concentration response curve for inhibition of forskolin-induced cAMP accumulation after 30 mins by TR-FRET assay. Format: functional, cell-based.

For data set [19], the system named is Mus musculus. Nature of the data set: Antiallodynic activity against CFA-induced mechanical allodynia CB1 receptor knockout CD1 mouse assessed as effect on ipsilateral paw withdrawal threshold at 30 mg/kg, ip measured for 0.5 to 4 hrs by Von Frey test. Format: functional, organism-based. A digest of the protocol: as §1
Data set [20] has as its system Mus musculus. Description: Antiallodynic activity against CFA-induced mechanical allodynia CD1 mouse model assessed as increase in ipsilateral paw withdrawal threshold at 30 mg/kg, ip after […] post treatment by Von Frey test. Format: functional, organism-based.
Data set [21] addresses T1, Cannabinoid receptor 1. Description: Positive allosteric modulatory activity at human CB1R expressed in CHO-K1 cells assessed as increase in CP55940-induced inhibition of forskolin-stimulated cAMP production after 30 mins in presence of CP55940 at EC20 concentration by hit-hunter cAMP assay relative to control. Format: functional, cell-based. A digest of the protocol: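 Read-out was chemiluminescent cAMP detection, fit with a variable-slope 4-parameter regression. n = 1–3 independent experiments in duplicate.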

In data set [22] the target is Cannabinoid receptor 1 (Rattus norvegicus) (UniProt P20272). Nature of the data set: Positive allosteric modulatory activity at N-terminal GFP-tagged rat CB1R receptor expressed in HEK293 cells assessed as increase in CP55940-induced inhibition of forskolin-induced cAMP accumulation by measuring Emax for cAMP accumulation at low concentration of CP55940 at 0.1 microM after 30 mins by TR-FRET assay relative to forskolin. Format: functional, cell-based.

Molecules are shown by their SMILES. Activity calls are given as the source filed them. Some results are limits rather than exact numbers.

Cannabinoid receptor 1 (Rattus norvegicus), sequence (P20272 whole entry): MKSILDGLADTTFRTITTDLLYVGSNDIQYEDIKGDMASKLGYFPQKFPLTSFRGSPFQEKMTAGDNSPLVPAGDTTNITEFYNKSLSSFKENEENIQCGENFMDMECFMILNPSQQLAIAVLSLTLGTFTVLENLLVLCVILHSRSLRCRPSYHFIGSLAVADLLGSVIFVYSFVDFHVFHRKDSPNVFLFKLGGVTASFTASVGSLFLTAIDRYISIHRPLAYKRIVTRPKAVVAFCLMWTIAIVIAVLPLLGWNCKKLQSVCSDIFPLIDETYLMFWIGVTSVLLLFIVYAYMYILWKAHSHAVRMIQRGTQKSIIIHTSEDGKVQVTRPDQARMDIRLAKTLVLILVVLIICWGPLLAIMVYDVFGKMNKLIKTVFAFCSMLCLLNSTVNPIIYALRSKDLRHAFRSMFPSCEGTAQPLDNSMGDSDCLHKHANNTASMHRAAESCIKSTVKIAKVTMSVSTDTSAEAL
T1 sequence (P21554 whole entry): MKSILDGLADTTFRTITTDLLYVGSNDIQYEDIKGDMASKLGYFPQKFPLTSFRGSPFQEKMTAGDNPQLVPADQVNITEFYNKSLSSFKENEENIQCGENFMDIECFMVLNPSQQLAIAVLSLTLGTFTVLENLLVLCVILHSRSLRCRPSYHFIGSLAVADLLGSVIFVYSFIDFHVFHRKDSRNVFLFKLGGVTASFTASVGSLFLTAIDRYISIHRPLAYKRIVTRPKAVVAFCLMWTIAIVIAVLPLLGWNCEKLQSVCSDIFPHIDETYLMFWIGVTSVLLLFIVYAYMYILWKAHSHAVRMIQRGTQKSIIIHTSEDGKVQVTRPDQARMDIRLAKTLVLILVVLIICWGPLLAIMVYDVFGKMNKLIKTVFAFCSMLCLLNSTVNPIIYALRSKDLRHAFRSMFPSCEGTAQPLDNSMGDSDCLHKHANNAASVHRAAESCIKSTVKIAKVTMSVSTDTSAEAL
Cannabinoid receptor 1 (Rattus norvegicus, UniProt P20272), sequence (P20272 whole entry): as the sequence (P20272 whole entry) above

For `O=[N+]([O-])CC(c1ccccc1F)c1c(-c2cccc(F)c2)[nH]c2cc(F)ccc12` (stereo not drawn), the EC50 (as a rule, the concentration at which the effect is half-maximal) in [1] was found to be 750 nM; in [2], 47 nM; in data set [3], 190 nM; in data set [5], 1600 nM; in data set [9], 27 nM. Moreover, the Emin in data set [4] amounted to 9%. Moreover, the outcome in data set [6] and in data set [19] was inactive. Besides, the Activity entry in data set [7] is “Dose-dependent effect”; in [10] it was “Non-Toxic”; in [14] it was “Tde”; in [17], “Dose-dependent effect”; in [18], “Dose-dependent effect”. The Emax (usually the greatest response seen or fitted, relative to the assay's reference) was 58% in data set [8], 93% in [21] and 46% in data set [22]. For the same molecule, in data set [11], the Kinetic_solubility came to 1.56 µM. Besides, the outcome in data set [12], in [16] and in data set [20] was Active. In data set [13], this molecule returned a CLH of 248 µL/min. Further, the affinity in data set [15], expressed as Ki, was 88 nM.

On to `O=[N+]([O-])CC(c1ccccc1F)c1c(-c2cccc(F)c2)[nH]c2c(F)cccc12` (stereo not drawn), for which the EC50 in data set [1] was 510 nM; in data set [2], 33 nM; in data set [3] it was 3500 nM; in data set [5], > 10000 nM; in data set [9] it was 26 nM. Also, the Emin in data set [4] was determined as 10%. The outcome in data set [6] and in data set [19] was inactive. For the same molecule, the Activity result in [7] is “Dose-dependent effect”; in [10], “Non-Toxic”; in data set [14], “Tde”; in [17] it was “Dose-dependent effect”; in data set [18] it was “Dose-dependent effect”. Besides, the Emax in [8] was 63%; in data set [21] it was 93%; in [22], 52%. In data set [11], this molecule had a Kinetic_solubility of 1.56 µM. Besides, the result in [12], in data set [16] and in data set [20] was Active. Also, the inhibitory constant (Ki) (commonly a dissociation constant, usually derived from enzyme kinetics or from competition with a known ligand) in data set [15] was found to be 94 nM.
